What was measured:
[1] = test system: serum IL-1β, IL-6, TNF-α and IFN-γ; test: LPS challenge mouse acute inflammation model; type: in vivo, C57BL/6 mice; conditions: oral, 3 days, LPS 300 μg/kg IP
Method in brief: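 Female C57BL/6 mice (6–8 weeks, 18–20 g) were acclimatised for 2 days. LPS 300 μg/kg/day was given IP in 500 μL on days −3, −2 and −1 (n = 8 per LPS group). Test compound (10 or 40 mg/kg/day) was given intragastrically in 500 μL saline 4 h after each LPS dose. Dexamethasone 10 mg/kg/day served as positive control. Saline IP controls had n = 3. Sera were taken 24 h after the last dose for cytokine ELISA.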

[2] = target: Keap1-Nrf2 interaction (Keap1 Kelch domain / FITC-9mer Nrf2 peptide) (Homo sapiens, UniProt Q14145); test: Fluorescence polarization; type: binding
[3] = HPLC assay for H2O2-induced drug release; type: physicochemical
Method in brief: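 A 10 mM DMSO stock of test compound was diluted to 50 μM final in PBS (10 mM, pH 7.4). H2O2 was added at graded levels (24 h incubation) or at 10 mM (time course), then vortexed. Incubation was at 37 °C in triplicate. Samples taken at intervals were injected directly onto C18 HPLC (70% methanol, 0.5 mL/min, DAD detection). Percent compound came from peak areas against a standard curve.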

[4] = Stability in simulated gastric fluid and simulated intestinal fluid; type: in vitro ADME; conditions: after 8 h, 37 °C, 20 μM
Method in brief: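 Test compound (20 μM) was incubated separately in commercial artificial gastric and intestinal juices at 37 °C for various times, in three parallel runs. Proteins were precipitated with methanol, vortexed and centrifuged at 5000 rpm for 5 min. Supernatants were analysed by HPLC (C18, 70% methanol, 0.5 mL/min) from peak areas.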

[5] = Parallel artificial membrane permeability assay; type: physicochemical; conditions: PAMPA
Method in brief: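 Effective permeability (Pe) at pH 7.4 was measured by double-sink PAMPA.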

RAW264.7 cells [6] = test: Inflammatory factors; type: cell-based, mouse
Method in brief: (§1)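 RAW264.7 cells were pretreated with LPS (20 ng/mL) for 8 h, then exposed to test compound for 16 h. Total RNA was extracted with TRIzol and reverse-transcribed, followed by real-time qRT-PCR. mRNA was normalised to β-actin and expressed as fold of control. Data are means ± SEM, n = 3 independent observations, one-way ANOVA.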

pH stability in PBS = type: physicochemical; conditions: pH 4 to 10, 24 h, 37 °C, 20 μM
Method in brief: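 PBS was adjusted to pH 4–10 with 0.1 M HCl or NaOH. Test compound (20 μM) was incubated at 37 °C for 24 h, in triplicate. Solutions were filtered and injected directly on HPLC three times. Percent remaining came from peak areas.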

[7] = Liver microsome stability; type: in vitro ADME, rat
Method in brief: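 Rat (CD-1 male) liver microsomes from a 20 mg/mL stock were shaken in PBS at 37 °C for 10 min. Test compound was added from a 0.5 mM DMSO solution, with a 20 μM test level. After 5 min preincubation, the reaction was started with NADPH (6 mM stock). It was quenched with ice-cold acetonitrile at 0, 5, 15, 30 and 45 min. Samples were centrifuged at 5000 rpm for 15 min and supernatants analysed by LC-MS/MS. Ketanserin served as reference.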

RAW264.7 cells [8] = test: Antioxidant capacity; type: cell-based, mouse; conditions: LPS (20 ng/mL) treated RAW 264.7 cells
Method in brief: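 RAW264.7 cells were pretreated with LPS (20 ng/mL) for 8 h, then exposed to test compound for a further 16 h. SOD activity, GSH-Px activity, GSH/GSSG ratio and MPO activity were measured in the cells. Data are means ± SEM of 3 independent observations, with one-way ANOVA.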

Plasma stability = type: in vitro ADME, rat; conditions: 20 μM, 37 °C
Method in brief: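 Test compound (20 μM) was incubated in plasma at 37 °C for various times, in three parallel runs. Proteins were precipitated with methanol, vortexed and centrifuged at 12,000 rpm for 5 min. Supernatants were analysed by HPLC from peak areas.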

HepG2-ARE-C8 cells = test: Nrf2/ARE luciferase reporter assay; type: cell-based
[9] = In vivo pharmacokinetic assay; design: species or system SD rats; conditions: rat
RAW264.7 cells [10] = test: qRT-PCR and Western blot of Nrf2-ARE driven genes in LPS-treated cells; type: cell-based, mouse; conditions: 20 ng/mL LPS 8 h
Method in brief: as §1

Chain of Keap1-Nrf2 interaction (Keap1 Kelch domain / FITC-9mer Nrf2 peptide) (Q14145 322-609): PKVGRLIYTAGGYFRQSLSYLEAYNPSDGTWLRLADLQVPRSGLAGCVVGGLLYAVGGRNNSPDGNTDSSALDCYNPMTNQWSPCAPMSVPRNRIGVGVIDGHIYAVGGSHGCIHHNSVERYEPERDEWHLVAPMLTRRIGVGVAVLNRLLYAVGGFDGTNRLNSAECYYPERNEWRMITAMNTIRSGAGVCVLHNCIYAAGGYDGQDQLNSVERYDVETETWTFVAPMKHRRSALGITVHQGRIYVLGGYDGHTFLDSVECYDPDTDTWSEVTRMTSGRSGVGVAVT

With `C[C@@H]1C[C@H]2[C@@H]3CCC4=CC(=O)C=C[C@]4(C)[C@@]3(F)[C@@H](O)C[C@]2(C)[C@@]1(O)C(=O)CO` [DXM, Dexamethasone, reference compound] the “Anti-inflammation effect on serum pro-inflammatory cytokines” value (shortened to “Anti-inflammation effect”) ([1]; 10 mg/kg) was “diminished inflammatory response”.
For `COc1ccc(S(=O)(=O)N(CC(=O)N2CCSC2=O)c2ccc(N(CC(=O)N3CCSC3=O)S(=O)(=O)c3ccc(OC)cc3)c3ccccc23)cc1` [pro1, N,N'-(naphthalene-1,4-diyl)bis(4-methoxy-N-(2-oxo-2-(2-oxothiazolidin-3-yl)ethyl)benzenesulfonamide)], the “Inhibition against Keap-Nrf2 interaction in the FP assay” value [2] was “no inhibition” and the “Production of compound 1 from the prodrug in the presence of H2O2” value ([3]; H2O2 (10 mM), PBS pH 7.4, 37 °C, UPLC/HRMS) was “cannot be observed even after 12 h”.
With `COc1ccc(S(=O)(=O)Nc2ccc(N(CC(=O)N3CCSC3=O)S(=O)(=O)c3ccc(OC)cc3)c3ccccc23)cc1` [pro2, 4-methoxy-N-(4-((4-methoxyphenyl)sulfonamido)naphthalen-1-yl)-N-(2-oxo-2-(2-oxothiazolidin-3-yl)ethyl)benzenesulfonamide] the “Remaining in simulated gastric fluid (SGF)” value [4] was “more than 50%”, the “Remaining in simulated intestinal fluid (SIF)” value [4] was “more than 50%” and the “Pe at pH 7.4” value [5] was 6.35 10−6 cm/s. The “LPS-induced elevation of IL-1β and IL-6 protein” value (RAW264.7 cells [6]; LPS (20 ng/mL) 8 h, Western blot) was “almost completely suppressed the elevation”, the “mRNA levels of IL-1β and IL-6” value (RAW264.7 cells [6]; LPS (20 ng/mL) 8 h, qRT-PCR) was “significant suppression effects” and the “Suppression of IL-1β, IL-6 and TNF-α production” value (RAW264.7 cells [6]; LPS (20 ng/mL), culture supernatants, ELISA) was “obvious superiority in the suppression”. For the same compound, the “Stability to hydrolysis in PBS” value (pH stability in PBS) was “relatively stable”, the “Stability in co-incubation with rat liver microsomes” value [7] was “quite stable” and the “Activities of SOD and GSH-Px” value (RAW264.7 cells [8]) was “significantly restored the activities”. For the same compound, the “GSH/GSSG ratio and MPO activity” value (RAW264.7 cells [8]) was “restored the levels nearly back to normal”, the “Stability in rat plasma” value (Plasma stability) was “quite stable” and the “Relative ARE induction activity under normal conditions” value (HepG2-ARE-C8 cells; HepG2-ARE-C8 cells, no LPS) was “nearly inactive”. The “Relative ARE induction activity under various concentrations of LPS” value (HepG2-ARE-C8 cells; LPS pretreatment 8 h, then compound 200 nM for 12 h) was “LPS concentration-dependent enhancement of Nrf2-ARE inducing activity”, the “Inhibition against Keap-Nrf2 interaction in the FP assay” value [2] was “no inhibition” and the “Anti-inflammation effect” value ([1]; 10 mg/kg) was “comparable therapeutic effects with DXM”. The “Anti-inflammation effect” value ([1]; 40 mg/kg (high dose)) was “more potent effects”, the “Prodrug released to parent compound 2” value ([3]; 1 mM H2O2, incubating 24 h, PBS pH 7.4, 37 °C) was “approximately 60%” and the “Time to complete release to the parent compound 2” value ([3]; 10 mM H2O2, PBS pH 7.4, 37 °C) was ≤ 3 h. For the same compound, the “Conversion to parent compound 2 determined by HPLC” value ([3]; 10 mM H2O2, within 3 h) was > 98%, the Cl_F ([9]; I.V. (2 mg/kg)) was 18.5 ± 3.9 mL/min/kg and the Vz_F ([9]; I.V. (2 mg/kg)) was 6.44 ± 4.09 L/kg. It also gave a Vz_F ([9]; P.O. (10 mg/kg)) of 4.79 ± 2.17 L/kg, a bioavailability ([9]; male, SD, plasma, oral) of 68.1% and a CL/F ([9]; male, SD, plasma, po, 10 mg/kg) of 26.4 ± 1.14 mL/min/kg. The “Transcription of Nrf2 targeted genes (HO-1, NQO1, GCLM mRNA)” value (RAW264.7 cells [10]; compound 500 nM, qRT-PCR) was “highly enhanced the transcription” and the “Protein levels of Nrf2 and downstream antioxidant enzymes” value (RAW264.7 cells [10]; then compound 16 h, Western blot) was “remarkably accumulated Nrf2 protein and elevated downstream antioxidant enzymes”.

— publication PMC7231841 (Redox Biology, 2020)
